Screening results from PubChem BioAssay.
Only a selection was taken, and hits are over-represented in it overall.
Mdm2 ligase inh = Mdm2 E3 ligase (human) inhibition; Q00987; cell-based MDM2 ubiquitination luciferase reporter, 2 h; 0 = plate control, 100 = twice control, blank-subtracted; signal enhancement, % at 5 µM; 210,000 compounds, 0.11% hits; AID 1230;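 active = signal enhancement of 30% or more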;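 also: luminescence tracks abundance of the self-degrading MDM2-luciferase fusion protein; higher signal means inhibition of MDM2 E3 ligase activity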
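Assay system: mammalian cells stably expressing self-ubiquitinating, self-degrading MDM2 E3–luciferase fusion. Quantity: 2000 cells in each well. Medium: DMEM culture medium. Compound dosing: single-point 5 µM. Timing: cell settling 4 h, compound treatment 2 h, both 37 °C. Technique: luciferase luminescence. Read-out basis: percent signal gain over controls, blank-subtracted. Benchmarks: plate controls and plate blanks.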
S1P3 antagonist = blocks the human S1P3 receptor. Q99500. CHO S1P3 NFAT-BLA reporter, FRET fluorescence, antagonist mode. inhibition, % at 4.98 µM. 170,000 compounds, 0.27% hits;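 active = inhibition above the plate cutoff, the mean inhibition of test wells on that plate plus 3 SD, cut at about 28% in these data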;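 also: cells challenged with S1P at its EC80 of 0.8 µM; blue over green emission ratio from cleaved BLA substrate after 4 h stimulation; 0% = S1P-stimulated wells and 100% = unstimulated DMSO-only wells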
Target sequence (Q99500 whole entry, looked up): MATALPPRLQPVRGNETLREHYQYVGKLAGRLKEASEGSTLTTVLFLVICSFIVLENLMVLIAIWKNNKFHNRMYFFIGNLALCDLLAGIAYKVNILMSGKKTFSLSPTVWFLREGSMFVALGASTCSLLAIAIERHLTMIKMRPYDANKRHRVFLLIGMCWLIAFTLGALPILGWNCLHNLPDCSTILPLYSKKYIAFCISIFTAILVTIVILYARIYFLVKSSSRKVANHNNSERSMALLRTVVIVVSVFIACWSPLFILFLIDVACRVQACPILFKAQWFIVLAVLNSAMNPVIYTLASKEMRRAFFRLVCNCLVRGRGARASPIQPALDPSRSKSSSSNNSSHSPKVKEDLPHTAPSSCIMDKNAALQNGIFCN
S1P4 antagonist = blocks the human S1P4 receptor; 220,000 compounds, 0.26% hits; inhibition, % at 4.98 µM; S1P4-expressing cells, antagonist mode, reporter read-out; in the data active = inhibition above about 29%;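 also: 0% = wells stimulated with agonist and 100% = vehicle wells without agonist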
S1P4 agonist = agonists of human S1P4 receptor; S1P4-expressing cell line, agonist reporter assay; O95977; activation, % at 4.98 µM; AID 1509; 220,000 compounds, 0.35% hits; in the data active = activation above about 11%;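 also: 0% = DMSO vehicle and 100% = reference agonist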
Lmaj promast = reduces viability of Leishmania major promastigotes; inhibition, % at 10 µM; 200,000 compounds, 9% hits; resazurin fluorescence viability; in the data active = inhibition above about 50%;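 also: promastigotes grown with compound for 44 hours at 28 °C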
* marks the source's active call; other numbers are inactive results; / = no result given.

SMILES	Mdm2 ligase inh	S1P3 antagonist	S1P4 antagonist	S1P4 agonist	Lmaj promast
COc1cccc(Cn2cnc3c(N)c(C)c(C)cc32)c1	-11	-15	-18	0	8
COc1ccc(C)cc1NC(=O)CCN1CC(C)OC(C)C1 (stereo not given)	-17	-13	6	-2	-2
NC(=NC(=O)c1ccccc1)N1CCN(C(c2ccccc2)c2ccccc2)CC1	-3	21	2	0	/
Clc1ccc2nc(CN3CCCc4ccccc43)cn2c1	-9	38	-11	-1	22
COCCNC(=O)COc1ccc(C)cc1C(=O)c1cc(C#N)c(=O)n(C2CC2)c1	-93	5	-2	-1	3
Cc1ccc(NC(=S)N(CCN2CCCCC2)Cc2ccco2)cc1	-19	-22	-10	0	10
COc1cccc(NC(=O)N(CCCN2CCOCC2)C(C)c2cc3ccccc3o2)c1 (stereo not given)	-15	/	-4	4	99*
CCOC(=O)c1ccc(NC(=S)N(CCN2CCCCCC2)Cc2ccco2)cc1	3	16	-7	0	95*
O=C(/C=C/c1cccnc1)c1ccc(NC(=O)c2cccc(Br)c2)cc1	12	/	4	0	99*
CCn1c(=O)oc2cc(NC(=O)CCl)ccc21	-3	-8	-10	1	70*
C=C(C)C1CC=C(CN2CCC(C(=O)OCC)CC2)CC1 (stereo not given)	-28	10	-12	0	95*
O=C(N/N=C/c1ccc(Cl)s1)c1ccccc1[N+](=O)[O-]	-3	0	-20	1	/
CC(C)CC(/C(O)=C(\C#N)c1nc2ccccc2[nH]1)N1C(=O)c2ccccc2C1=O (stereo not given)	-12	-3	-7	-1	65*
CCOc1ccc(-n2cc(-c3ccccc3)c3c(N4CCOCC4)ncnc32)cc1	-8	-7	-12	-1	21
CCn1cc(/C=N/NS(=O)(=O)c2ccc(OC)cc2)c(C)n1	19	/	-13	1	0
CCCCN(C)S(=O)(=O)c1ccc(C(=O)Nc2nnc(C3=COCCO3)o2)cc1	-4	-7	-13	-2	-2
Cc1cc(Cl)ccc1NNC(=O)CCc1ccccc1	-24	12	3	2	/
Cc1ccc(N2CCN(S(=O)(=O)N3CCCCC3)CC2)cc1Cl	-14	-6	10	-2	76*
Nc1c(C(=O)Nc2ccc(Cl)c(Cl)c2)sc2nc(-c3cccnc3)ccc12	-62	-1	-4	0	59*
O=[N+]([O-])c1ccc(NCCCN2CCOCC2)c([N+](=O)[O-])c1	0	-7	-18	0	84*
CCCCCCn1c(-c2ccco2)nc2oc3cc(OC)ccc3c(=O)c2c1=O	-20	5	9	-1	52*
COc1ccc(C(=O)Nc2ccc(C)cc2C(=O)c2ccccc2)cc1	-10	3	-2	0	99*
O=C(NC1CC2CCC1C2)C1COc2ccccc2O1 (stereo not given)	-11	-13	-6	2	-6
CCOc1ccc(C(=O)NNC2CC(=O)N(CCc3ccccc3)C2=O)cc1OC (stereo not given)	-9	-10	0	0	63*
COc1ccc(CCc2nnc(CCC(=O)NCc3cc(C(C)C)no3)o2)cc1	-1	-6	4	0	-6
SMILES	Mdm2 ligase inh	S1P3 antagonist	S1P4 antagonist	S1P4 agonist	Lmaj promast
Cc1cccc(NC(=O)CSc2nnc(-c3ccco3)c(-c3ccco3)n2)c1	1	4	9	-1	68*
Cc1ccc(-c2n[nH]c(=S)n2/N=C/c2c(C)[nH]n(-c3ccccc3)c2=O)cc1	-22	-24	-4	-3	-3
CCC(C)NC(=S)N1CCN(Cc2ccc3c(c2)OCO3)CC1 (stereo not given)	-9	-11	-7	0	14
CCCCC1(C)Nc2ccccc2-c2nc3ccccc3n21 (stereo not given)	-8	/	-6	0	74*
CCCCCCC(C)OC(=O)c1ccccc1C(=O)O (stereo not given)	-16	5	-4	-1	/
Cc1c(N/C(=N/S(=O)(=O)c2ccc(Cl)cc2)c2ccccc2)c(=O)n(-c2ccccc2)n1C	4	-22	-9	0	-6
Cc1ccn(S(=O)(=O)c2ccc(C(C)(C)C)cc2)n1	-16	4	-6	2	71*
Cc1cccc2[nH]c3c(N4CCN(C(=O)c5ccco5)CC4)ncnc3c12	-3	/	7	-1	82*
O=C(/C=C/c1ccc(F)cc1)c1ccccc1Br	-2	5	17	2	94*
C(#Cc1ccc(C#CCN2CCCC2)cc1)CN1CCCC1	-11	/	18	-2	92*
O=C(COc1ccc(Cl)cc1)N(Cc1ccccc1)c1ccccn1	2	/	-20	-1	-6
CN1CCN(c2ccc([N+](=O)[O-])cc2S(=O)(=O)N2CCOCC2)CC1	-8	/	-30	1	-5
Fc1cccc(-c2cc3nc4c(c(NCc5ccco5)n3n2)CCCC4)c1	-18	/	5	2	87*
CCCN(Cc1ccccc1)C(=S)Nc1cccc(C(F)(F)F)c1	-17	10	-14	0	91*
COc1ccc(CCNCC(=O)Nc2ccccc2C(F)(F)F)cc1	10	-11	-4	0	-9
CC(Oc1ccc(Cl)cc1Cl)C(=O)NNC(=O)C(=O)N1CCCCC1 (stereo not given)	0	-4	1	-3	60*
Cc1cc(C)cc(OCCCOc2cccc3cccnc23)c1	-11	/	14	1	82*
CCOc1ccc(-n2c(SCc3ccc([N+](=O)[O-])cc3)nnc2-c2ccccc2)cc1	5	-12	1	0	92*
C#CCNC(=O)C1=C[C@@H](c2coc3ccccc3c2=O)C[C@@H](OCc2ccc(CO)cc2)O1	/	10	-9	1	-3
O=C(CO/N=C/c1ccccc1OC(F)F)NC1CCCCC1	/	1	-26	0	3
O=C(Nc1ccccc1)N1CCC(C(=O)N2CCN(c3ccccc3F)CC2)CC1	-16	-16	-14	-2	-6
CCOC(=O)C1CCCN(C/C=C/c2ccccc2[N+](=O)[O-])C1 (stereo not given)	-28	/	-5	1	85*
Cc1ccc(-c2ccc(/C=C3\C(=O)ON=C3c3ccccc3)o2)c([N+](=O)[O-])c1	-8	/	4	0	98*
C(=N\n1cnnc1)/c1ccc(OCc2ccccc2)cc1	-6	20	-12	0	2
Cc1nnc2sc(-c3cc4ccccc4o3)nn12	/	-8	/	/	/
Clc1ccc(-c2csc(N3CCOCC3)n2)cc1	-8	-6	-18	0	-8
